Consider 18 compounds from ChEMBL document CHEMBL3872255, “Design, synthesis and analgesic/anti-inflammatory evaluation of novel diarylthiazole and diarylimidazole derivatives towards selective COX-1 inhibitors with better gastric profile” (Bioorg Med Chem, 2017).

Structures are written as SMILES. Calls of active or inactive are those of the source. The rule behind the calls is not given here.

Data set [1] in a line: Ulcerogenic effect in albino rat assessed as ulcer index […], po administered 2 to 3 days. Type of data set: toxicity, organism-based. Particulars: in vivo. In a few lines: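 Rats were fasted 2 h, fed 2 h, then fasted 20 h, with further doses on days 2 and 3. Stomachs were rinsed in 0.9% saline and lesions scored 0-4. Ulcer index = %incidence/10 + average severity + average ulcer number.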

Data set [2] addresses T1, Prostaglandin G/H synthase 1 (Ovis aries, UniProt P05979).
T1 sequence (P05979 whole entry): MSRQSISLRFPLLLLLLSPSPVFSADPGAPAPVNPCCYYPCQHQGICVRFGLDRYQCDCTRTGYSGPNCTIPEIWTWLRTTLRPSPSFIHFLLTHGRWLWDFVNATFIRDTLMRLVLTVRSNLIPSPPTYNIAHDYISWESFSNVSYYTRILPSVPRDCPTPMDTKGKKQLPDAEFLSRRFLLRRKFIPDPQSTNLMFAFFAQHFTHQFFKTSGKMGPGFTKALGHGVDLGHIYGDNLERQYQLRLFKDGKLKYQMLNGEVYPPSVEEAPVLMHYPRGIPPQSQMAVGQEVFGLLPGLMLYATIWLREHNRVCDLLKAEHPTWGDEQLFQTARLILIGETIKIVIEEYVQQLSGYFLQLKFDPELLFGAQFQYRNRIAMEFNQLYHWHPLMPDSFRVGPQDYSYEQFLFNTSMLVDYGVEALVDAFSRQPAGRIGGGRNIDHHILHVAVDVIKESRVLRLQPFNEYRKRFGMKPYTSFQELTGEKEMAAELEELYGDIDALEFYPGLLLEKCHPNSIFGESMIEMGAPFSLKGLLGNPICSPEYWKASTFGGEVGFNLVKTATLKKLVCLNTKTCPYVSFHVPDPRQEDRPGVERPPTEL
As to the kind of experiment: Inhibition of ovine COX-1 assessed as reduction in oxidation of TMPD using arachidonic acid as substrate preincubated for 5 mins followed by substrate and TMPD addition measured after 5 mins by colorimetric assay.

For data set [3], the system named is Rattus norvegicus. As to the kind of experiment: Anti-inflammatory activity against carrageenan-induced paw edema in albino rat assessed as paw thickness at 100 mg/kg, po pretreated for 1 hr followed by carrageenan challenge measured at 7 hrs post carrageenan challenge (reference value: 0.464 +/- 0.023 mm). The data set is classed as functional.
Data set [4] has as its system Rattus norvegicus. As to the kind of experiment: Anti-inflammatory activity against carrageenan-induced paw edema in albino rat assessed as paw thickness at 100 mg/kg, po pretreated for 1 hr followed by carrageenan challenge measured at 1 hr post carrageenan challenge (reference value: 0.394 +/- 0.220 mm). The data set is classed as functional.
The subject of data set [5] is Rattus norvegicus. As to the kind of experiment: Anti-inflammatory activity against carrageenan-induced paw edema in albino rat assessed as paw thickness at 100 mg/kg, po pretreated for 1 hr followed by carrageenan challenge measured at 3 hrs post carrageenan challenge (reference value: 0.401 +/- 0.019 mm). The data set is classed as functional.
Data set [6] is filed under the species Mus musculus. As to the kind of experiment: Analgesic activity in mouse assessed as decrease in number of acetic acid-induced writhing pretreated for 1 hr followed by acetic acid challenge measured between 5 to 20 mins after acetic acid injection. The data set is classed as functional. The essentials: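 Groups of five mice received test compound; 1 h later, 0.6% acetic acid (0.01 ml/g) was injected intraperitoneally. Writhes were counted for 15 min, from minute 5 to 20 after injection. Activity was taken as the reduction in writhing count. Diclofenac 6 mg/kg was the reference. Data are mean ± S.D., N=5, analysed by one-way ANOVA with Dunnett test.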

Data set [7] deals with Rattus norvegicus. Briefly: Anti-inflammatory activity against carrageenan-induced paw edema in albino rat assessed as inhibition of paw edema at 100 mg/kg, po pretreated for 1 hr followed by carrageenan challenge measured after 1 to 7 hrs relative to control. The data set is classed as functional.
For data set [8], the species on record is Mus musculus. Briefly: Analgesic activity in mouse assessed as number of acetic acid-induced writhing pretreated for 1 hr followed by acetic acid challenge measured between 5 to 20 mins after acetic acid injection. The data set is classed as functional. In a few lines: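 Groups of five mice. Test compound given 1 h before i.p. injection of 0.6% acetic acid, 0.01 ml/g. Writhing movements counted for 15 min, from the 5th to the 20th min after injection. Diclofenac 6 mg/kg served as reference. Activity is taken as the reduction in number of writhings; mean ± S.D., N=5.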

Data set [9] deals with Rattus norvegicus. As to the kind of experiment: Anti-inflammatory activity against carrageenan-induced paw edema in albino rat assessed as inhibition of paw edema at 60 mg/kg, po pretreated for 1 hr followed by carrageenan challenge measured after 1 to 7 hrs relative to control. Type of data set: functional.
The test system of data set [10] is Rattus norvegicus. As to the kind of experiment: Anti-inflammatory activity against carrageenan-induced paw edema in albino rat assessed as paw thickness at 60 mg/kg, po pretreated for 1 hr followed by carrageenan challenge measured at 1 hr post carrageenan challenge (reference value: 0.394 +/- 0.220 mm). The data set is classed as functional.
Data set [11] deals with Rattus norvegicus. As to the kind of experiment: Anti-inflammatory activity against carrageenan-induced paw edema in albino rat assessed as paw thickness at 60 mg/kg, po pretreated for 1 hr followed by carrageenan challenge measured at 7 hrs post carrageenan challenge (reference value: 0.464 +/- 0.023 mm). The data set is classed as functional.
Data set [12] has as its system Rattus norvegicus. Briefly: Anti-inflammatory activity against carrageenan-induced paw edema in albino rat assessed as paw thickness at 60 mg/kg, po pretreated for 1 hr followed by carrageenan challenge measured at 3 hrs post carrageenan challenge (reference value: 0.401 +/- 0.019 mm). Type of data set: functional.

Turning to `COc1ccc2c(c1)c(CC(=O)O)c(C)n2C(=O)c1ccc(Cl)cc1` [INDOMETHACIN], in data set [1], the UI turned out to be 19.5.

Turning to `O=C(Cn1cnc(-c2ccccc2)c1-c1ccccc1)N1CCCCC1`, the IC50 in data set [2] amounted to 8.51 µM.

As for `CN1CCN(C(=O)Cn2cnc(-c3ccccc3)c2-c2ccccc2)CC1`, the Activity came to 0.182 mm in data set [3], 0.147 mm in data set [4] and 0.168 mm in [5]. For the same compound, the half-maximal inhibitory concentration (IC50) in data set [2] was 4.17 µM. For the same compound, in [6], the result was Active. In addition, the inhibition in vivo at 100 mg/kg in data set [7] was determined as 60.5%.

Take `COc1ccc(-c2nc(NCC(=O)N3CCOCC3)sc2-c2ccc(OC)cc2)cc1`: the values for the Activity in [3], in data set [4] and in data set [5] were 0.213 mm, 0.17 mm and 0.19 mm, respectively. In addition, the concentration for half-maximal inhibition (IC50) in data set [2] came out at 4.01 µM. Moreover, the outcome in [6] was Active. Also, in [7], the inhibition in vivo at 100 mg/kg was 54.5%.

As for `O=C(O)Cn1cnc(-c2ccccc2)c1-c1ccccc1`, the Activity is recorded as 0.235 mm in data set [3], 10.67 - 14.4 in [8], 0.161 mm in [4] and 0.189 mm in data set [5]. Moreover, in data set [1], the UI was determined as 13.3. Moreover, the concentration for half-maximal inhibition (IC50) in [2] was 0.67 µM. Moreover, the inhibition in vivo at 100 mg/kg in data set [7] stood at 53.8%.

`O=C(O)CNc1nc(-c2ccccc2)c(-c2ccccc2)s1`: the results for the Activity in data set [3], in [4] and in [5] were 0.231 mm, 0.166 mm and 0.185 mm, respectively. In data set [1], the UI stood at 9.39. For the same compound, the half-maximal inhibitory concentration (IC50) in data set [2] was 0.42 µM. In addition, the inhibition in vivo at 100 mg/kg in [7] is 54%.

Take `COc1ccc(-c2nc(NCC(=O)N3CCCCC3)sc2-c2ccc(OC)cc2)cc1`: the IC50 in data set [2] turned out to be 6.01 µM.

In the case of `COc1ccc(-c2ncn(CC(=O)N3CCCCC3)c2-c2ccc(OC)cc2)cc1`, the IC50 in [2] is 7.34 µM.

As to `COc1ccc(-c2nc(NCC(=O)O)sc2-c2ccc(OC)cc2)cc1`, the Activity in [3] is recorded as 0.251 mm; in [8], 10.67 - 14.4; in data set [4], 0.165 mm; in data set [5], 0.213 mm. Besides, the UI in [1] amounted to 8.5. In addition, the IC50 in data set [2] was determined as 0.32 µM.

As for `COc1ccc(-c2ncn(CC(=O)O)c2-c2ccc(OC)cc2)cc1`, the Activity is 0.215 mm in [3], 10.67 - 14.4 in data set [8], 0.149 mm in data set [4] and 0.18 mm in data set [5]. The UI in data set [1] came out at 9.75. Further, the half-maximal inhibitory concentration (IC50) in [2] turned out to be 0.54 µM. For the same compound, in data set [7], the inhibition in vivo at 100 mg/kg worked out at 57%.

As to `O=C(O)Cc1ccccc1Nc1c(Cl)cccc1Cl` [DICLOFENAC], the inhibition in vivo at 60 mg/kg in data set [9] was determined as 84.5%. For the same compound, the Activity is 0.09 mm in [10], 0.04 mm in data set [11], 24 in data set [8] and 0.06 mm in data set [12].

Take `COc1ccc(-c2nc(NCC(=O)N3CCN(C)CC3)sc2-c2ccc(OC)cc2)cc1`: the Activity in [3] is listed as 0.172 mm; in data set [4] it was 0.144 mm; in [5], 0.163 mm. The IC50 in [2] was found to be 2.72 µM. The result in data set [6] was Active. The inhibition in vivo at 100 mg/kg in [7] stood at 61.9%.

For `O=C(Cn1cnc(-c2ccccc2)c1-c1ccccc1)N1CCOCC1`, the results for the Activity in [3], in [4] and in data set [5] were 0.218 mm, 0.166 mm and 0.186 mm, respectively. In addition, in data set [2], the IC50 was 6.32 µM. Further, in data set [6], the result was Active. Further, in [7], the inhibition in vivo at 100 mg/kg is 54.5%.

For the compound `O=C(CNc1nc(-c2ccccc2)c(-c2ccccc2)s1)N1CCOCC1`, the Activity in data set [3] was 0.192 mm; in data set [4] it was 0.148 mm; in data set [5], 0.167 mm. In data set [2], the 50% inhibitory concentration (IC50) stood at 5.76 µM. Also, in [6], the outcome was Active. In addition, in data set [7], the inhibition in vivo at 100 mg/kg was 59.8%.

For the compound `CN1CCN(C(=O)CNc2nc(-c3ccccc3)c(-c3ccccc3)s2)CC1`, the Activity is reported as 0.205 mm in data set [3], 0.173 mm in data set [4] and 0.197 mm in data set [5]. Moreover, the IC50 in data set [2] worked out at 3.04 µM. The result in data set [6] was Active. Besides, the inhibition in vivo at 100 mg/kg in data set [7] is 54.3%.

On to `COc1ccc(-c2ncn(CC(=O)N3CCN(C)CC3)c2-c2ccc(OC)cc2)cc1`, for which the results for the Activity in data set [3], in data set [4] and in [5] were 0.152 mm, 0.17 mm and 0.191 mm, respectively. In addition, the IC50 in data set [2] came out at 3.06 µM. The result in data set [6] was Active. Besides, the inhibition in vivo at 100 mg/kg in data set [7] came out at 58.8%.

Take `COc1ccc(-c2ncn(CC(=O)N3CCOCC3)c2-c2ccc(OC)cc2)cc1`: the Activity is 0.19 mm in data set [3], 0.146 mm in data set [4] and 0.159 mm in data set [5]. Further, the concentration for half-maximal inhibition (IC50) in data set [2] is 5.09 µM. Further, the outcome in [6] was Active. Moreover, in data set [7], the inhibition in vivo at 100 mg/kg came to 60.8%.

For `O=C(CNc1nc(-c2ccccc2)c(-c2ccccc2)s1)N1CCCCC1`, in data set [2], the IC50 amounted to 7.99 µM.
